Arbovirus anti = antivirals against arbovirus infection, primary screen, cell-based, full library, 10K replicate subset; arbovirus infection cell-based antiviral screen; inhibition, % at 10 µM; 0.37% of 200,000 active; in the data active means inhibition above about 30%
Diaph inh CS = diaphorase inhibitors and chemical oxidizers, primary screen, counter-screen for diaphorase-coupled primary assays, biochemical, uHTS, resorufin fluorescence. diaphorase resazurin-to-resorufin fluorescence, NADH, 16 min; bacterial (C. kluyveri) enzyme, not human. inhibition, % at 20 µM. 0.69% of 190,000 active. AID 1217, 2008;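 active means primary screen inhibition at 20 µM above a set limit, cut at about 50% in these data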
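Assay system: diaphorase enzyme from Clostridium kluyveri; Input: enzyme working solution with 0.14 U/mL diaphorase; Timing: 16 min at room temperature; Technique: resorufin fluorescence, excitation 544 nm, emission 590 nm; Benchmarks: positive control minus NADH, DMSO neutral control.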
HKDC1 inhibitor = HKDC1 hexokinase inhibitors, primary screen, biochemical, fluorescence, uHTS; recombinant HKDC1, G6PDH/diaphorase resazurin coupled fluorescence; Q2TB90; inhibition, % at 20 µM; 0.16% of 340,000 active;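 active means inhibition above about 35% when tested at 20 µM, limit read from the data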
Target sequence (Q2TB90 whole entry, looked up): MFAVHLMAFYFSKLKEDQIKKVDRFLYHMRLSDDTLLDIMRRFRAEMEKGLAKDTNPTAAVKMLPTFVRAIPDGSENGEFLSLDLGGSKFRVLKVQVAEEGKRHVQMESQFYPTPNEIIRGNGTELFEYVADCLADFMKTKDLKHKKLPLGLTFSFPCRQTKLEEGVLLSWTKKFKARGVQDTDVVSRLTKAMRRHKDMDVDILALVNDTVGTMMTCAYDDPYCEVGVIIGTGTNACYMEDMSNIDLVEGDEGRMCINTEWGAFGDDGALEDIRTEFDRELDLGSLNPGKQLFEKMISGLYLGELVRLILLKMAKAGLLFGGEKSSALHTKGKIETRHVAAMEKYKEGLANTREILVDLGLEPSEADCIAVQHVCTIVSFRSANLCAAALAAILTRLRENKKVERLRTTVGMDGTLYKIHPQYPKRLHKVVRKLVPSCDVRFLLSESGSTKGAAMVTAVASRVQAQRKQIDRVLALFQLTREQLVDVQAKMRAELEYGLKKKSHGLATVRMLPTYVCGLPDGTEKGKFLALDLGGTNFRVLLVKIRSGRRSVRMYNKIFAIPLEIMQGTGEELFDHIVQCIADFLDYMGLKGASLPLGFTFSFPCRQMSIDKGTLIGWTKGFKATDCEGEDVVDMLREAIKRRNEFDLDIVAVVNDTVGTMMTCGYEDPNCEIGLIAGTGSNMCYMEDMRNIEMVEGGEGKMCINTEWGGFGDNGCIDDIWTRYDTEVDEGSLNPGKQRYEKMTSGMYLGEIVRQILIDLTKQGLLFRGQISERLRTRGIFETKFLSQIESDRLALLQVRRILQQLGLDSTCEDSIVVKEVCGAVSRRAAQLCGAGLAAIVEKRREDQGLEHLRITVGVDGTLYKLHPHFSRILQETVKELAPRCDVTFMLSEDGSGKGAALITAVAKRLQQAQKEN
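Test system: HK5 enzyme. Quantity: 5 µg/mL HK5 final. Reagent: glucose and ATP substrates. Schedule: 90 min reaction incubation at room temperature, dark. Technique: resazurin-to-resorufin fluorescence via G6PDH and diaphorase coupling, 525/613 nm. Control set: DMSO wells with and without enzyme mix.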
Diaphorase act = compounds boosting diaphorase resazurin reduction – biochemical, uHTS, resorufin fluorescence, counter-screen for diaphorase-coupled primary assays, primary screen | Diaphorase/resazurin coupled assay, 16 min; active compounds read high; 1 = vehicle wells, 0 = NADH-free wells | activation factor at 20 µM | 0.005% of 190,000 active | AID 1229, 2008;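 active means diaphorase activity raised at least twofold by the compound at 20 µM; inactive means activation factor below 2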
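Assay system: bacterial diaphorase enzyme (C. kluyveri) / Input: enzyme 0.07 U/mL final / Medium: 50 mM HEPES pH 7.4 with 4.542 mM MgCl2, 0.005% Tween 20 / Doses: single compound dose of 20 µM, 1% DMSO final / Incubation: 16 min enzyme reaction, ambient temperature / Signal: fluorescence, excitation 544 nm and emission 590 nm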
G6PDH counter = L. mesenteroides G6PDH inhibitors, counter-screen for G6PDH-coupled screening assays, biochemical, Leuconostoc mesenteroides enzyme. Purified L. mesenteroides G6PDH, diaphorase/resazurin coupled fluorescence, 45 min. inhibition, % at 5 µM. 0.12% of 200,000 active; in the data active means inhibition above about 50%
Large screens that a line does not name were inactive. Compounds with a hit are over-represented: about 0.74% of the library has one in this group of screens.

Cc1cc(C)n2nc(C(=O)OCC(=O)N(Cc3ccccc3)C(C)C)nc2n1	none (no result: Arbovirus anti, Diaph inh CS, Diaphorase act, G6PDH counter)
CCCCCCCCCCCCCCCC[n+]1cccc(C(=O)N(CC)CC)c1	Diaphorase act 2
COCCN1C(=O)/C(=C2/C(=O)N(CC(=O)Nc3ccccc3Cl)c3ccccc32)SC1=S	none (no result: Arbovirus anti, Diaph inh CS, Diaphorase act, G6PDH counter)
CCOC(=O)N1CCN(C(=O)c2ccc3c(=O)n(-c4ccccc4F)c(=S)[nH]c3c2)CC1	Diaph inh CS 50.3
CCOC(=O)c1cc(C)[nH]c(=S)c1C#N	Diaph inh CS 52
CCCn1c(C)cc(=O)c2cc(NC(=O)c3ccccn3)ccc21	none
COC(=O)[C@@H](Cc1ccccc1)NC(=O)Cn1cc(C)c(=O)[nH]c1=O	none (no result: Arbovirus anti, Diaph inh CS, Diaphorase act, G6PDH counter)
CCCCN(Cc1ccco1)C(=O)c1cc2c(=O)[nH]c3ccc(C)cc3c2s1	Diaph inh CS 56.8
COC(=O)c1ccc(NC(=O)CN(Cc2ccc(Cl)cc2)S(C)(=O)=O)cc1	none
C=C1[C@@H](O)[C@H](CC(C)C)N(Cc2ccccc2Br)S1(=O)=O	none (no result: Arbovirus anti, Diaph inh CS, Diaphorase act, G6PDH counter)
COc1cccc(C2=CC(c3ccccc3)n3ncnc3N2)c1 (stereo not drawn)	none (no result: HKDC1 inhibitor)
Cc1ccc(NC(=O)/C(=C\c2ccc([N+](=O)[O-])cc2)NC(=O)c2ccccc2)cc1	none
COC(=O)c1ccccc1NC(=O)C1CCN(C(=O)c2cc(OC)c(OC)c(OC)c2)CC1	Arbovirus anti 124
c1ccc2c(-c3c[nH]c4ccccc34)c3ccccc3nc2c1	none
CCCSC1=N/C(=C\C=C\c2ccco2)C(=O)S1	Diaph inh CS 51.4
Cc1ccc(S(=O)(=O)N(C)C)cc1NC(=O)C(C)N(C)CCOc1ccc(Cl)cc1 (stereo not drawn)	none (no result: Arbovirus anti, Diaph inh CS, Diaphorase act, G6PDH counter)
Clc1ccc(-c2c[nH]c3ccccc23)nn1	Diaph inh CS 63.0
Cc1ccc(S(=O)(=O)N2CCOCC2)cc1NC(=O)CSc1nnc2cc(C)c3ccccc3n12	Diaph inh CS 54
Cn1cccc1Cc1nnc(SCC(=O)Nc2ccc(F)cc2)n1-c1ccc(F)cc1	none
CC1=CC(=O)c2c(O)ccc(O)c2C1=O	Diaph inh CS 54, G6PDH counter 58 (no result: HKDC1 inhibitor)
CCSc1nnc(NC(=O)CSc2nnc(Cc3cccn3C)n2-c2ccc(F)cc2)s1	Arbovirus anti 33.2
CCSC1=N/C(=C\c2ccc(-c3ccccc3[N+](=O)[O-])o2)C(=O)S1	Diaph inh CS 63
COC(=O)c1c(NC(=O)C2=COCCO2)sc(C)c1C	none (no result: Arbovirus anti, Diaph inh CS, Diaphorase act, G6PDH counter)
Nc1[nH]n2c(=O)cc(-c3ccccc3)nc2c1N=Nc1ccc2c(c1)OCO2	Diaph inh CS 68.5 (no result: HKDC1 inhibitor)
Oc1c(CN2CCCCC2)cc(Br)c2cccnc12	Diaph inh CS 57
CC(=NO)C1CCC2C3CCC4=CC(=NO)CCC4(C)C3C(=O)CC12C (stereo not drawn)	none (no result: Arbovirus anti, Diaph inh CS, Diaphorase act, G6PDH counter)
O=C(NCCCCNC(=O)c1ccccc1F)c1ccccc1F	none (no result: Arbovirus anti, Diaph inh CS, Diaphorase act, G6PDH counter)
O=C(COC(=O)c1ccc(NS(=O)(=O)c2cccs2)cc1)Nc1nc2c(F)c(F)c(F)cc2s1	Arbovirus anti 34
Brc1ccc2c(c1)CN1CCCC1=N2	none (no result: Arbovirus anti, Diaph inh CS, Diaphorase act, G6PDH counter)
Cn1c(C(=O)NC2CC2)cc2c(=O)n(C)c3ccccc3c21	none
COc1ccc(C(CNC(=O)c2ccc(C)c(S(=O)(=O)N3CCOCC3)c2)N2CCCC2)cc1 (stereo not drawn)	none (no result: Arbovirus anti, Diaph inh CS, Diaphorase act, G6PDH counter)
Cc1ccc(C)c2[nH]c(=O)c(C(c3nnnn3Cc3ccco3)N3CCc4ccccc4C3)cc12 (stereo not drawn)	Diaph inh CS 57
COc1ccc(/C=N\NC(=O)c2cc(O)c(O)c(O)c2)cc1CN1CCN(c2ccc(F)cc2)CC1	Diaph inh CS 63
COc1ccc(C2C=C(c3ccc(C)cc3)Nc3ncnn32)cc1 (stereo not drawn)	Arbovirus anti 86
CCOc1cc(C=NN2CCCCCC2)ccc1O	none (no result: Arbovirus anti, Diaph inh CS, Diaphorase act, G6PDH counter)
COc1ccc(C2C=C(c3ccc(Br)s3)Nc3ncnn32)cc1OC (stereo not drawn)	Arbovirus anti 90 (no result: HKDC1 inhibitor)
Cc1ccc(NC(=O)CC2S/C(=N/N=C/c3c[nH]c4ccccc34)NC2=O)cc1 (stereo not drawn)	none
Nc1c(C(=O)NCc2ccco2)sc2nc3c(cc12)C(=O)CCC3	Diaph inh CS 52.7
COc1ccc(NC(=S)Nc2cccc3cnccc23)cc1	Diaph inh CS 56.1
Cc1c(Nc2cc(N3CCCCCC3)c3nonc3c2[N+](=O)[O-])c(=O)n(-c2ccccc2)n1C	Diaph inh CS 51.4
CCCCN(C(=O)c1cc(Cl)nc2ccccc12)c1c(N)n(Cc2ccccc2)c(=O)[nH]c1=O	none (no result: Arbovirus anti, Diaph inh CS, Diaphorase act, G6PDH counter)
Nc1ccc2nn(-c3ccccc3)nc2c1	Diaph inh CS 60
O=C(O)c1cc(N/N=C2/CC(c3ccccc3)Oc3ccccc32)ccc1Cl (stereo not drawn)	Arbovirus anti 32
O=C(O)CCc1ncc(C(F)(F)F)cc1Cl	none
c1cc2c3c(cccc3c1)C(N1CCCCC1)=N2	G6PDH counter 52
CC1(C)CNc2cc(N)ccc2S1	Diaph inh CS 72.4
COc1ccc(Cl)cc1NC(=O)CN(C)C(=O)c1cn(-c2ccccc2)nc1-c1cccnc1	none (no result: Arbovirus anti, Diaph inh CS, Diaphorase act, G6PDH counter)
CCCN(C(=O)COC(=O)COc1c(C)cccc1C)c1c(N)n(Cc2ccccc2)c(=O)[nH]c1=O	none (no result: Arbovirus anti, Diaph inh CS, Diaphorase act, G6PDH counter)
O=C(N/N=C/c1ccc(O)c(O)c1O)/C(=C/c1ccc([N+](=O)[O-])cc1)NC(=O)c1ccccc1	Diaph inh CS 74
COc1ccc(-c2nnc(SCC(=O)c3ccc(C)o3)o2)cc1	none
O=C(Oc1cc(=O)oc2c1c(=O)n1c3c(cccc23)CC1)c1ccc(F)cc1	none (no result: Arbovirus anti, Diaph inh CS, Diaphorase act, G6PDH counter)
O=S(=O)(Nc1ccc(Br)cc1)c1cccc(NS(=O)(=O)c2cccs2)c1	none (no result: Arbovirus anti, Diaph inh CS, Diaphorase act, G6PDH counter)

Screening data deposited in PubChem by several laboratories.
